Results: publication PMC5749269 (ACS biomaterials science & engineering, 2017)
Where no end group is shown, it is not given here.

Experiments:
[1] = Zeta potential analysis; assay type: physicochemical; settings: 100 μM in water, n = 3
How it was run: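 Micelles made by methanol thin-film evaporation, overnight vacuum drying and 30 min hydration at 80 °C, then cooled to room temperature. Zeta potential measured on 100 μM micelles dissolved in water, n = 3.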

[2] = system: WEHI 274.1 murine monocytes; experiment: Chemotaxis assay; assay type: cell-based; settings: 1000 μM, 4 h, transwell 8 μm pores, Pico Green, n = 5, mean ± SEM
[3] = system: 22Rv1 prostate cancer cells; assay type: cell-based; settings: 72 h
[4] = system: PC3 prostate cancer cells; experiment: In vitro cytotoxicity; assay type: cell-based; settings: 72 h
[5] = system: CCR2 gene expression in 22Rv1 prostate cancer cells; experiment: CCR2 expression by qRT-PCR; assay type: cell-based; settings: 22Rv1 cells, 5 μM (noncytotoxic), vs PBS, n = 3
How it was run: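 22Rv1 cells kept in RPMI-1640 with 10% FBS and 1% penicillin-streptomycin at 37 °C, 5% CO2, treated with test compound at 5 μM or PBS. cDNA made with an RT2 first-strand kit and amplified with RT2 SYBR Green qPCR master mix. Relative expression vs Actb or GAPDH housekeeping gene by the 2ΔΔCq method. n = 3, mean ± SEM.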

[6] = system: WEHI 274.1 murine monocytes; experiment: In vitro cell viability; settings: MTS assay, varying concentrations, 24 and 72 h, n = 6

In the case of “CYNSLVFRIRNSTQRKYRASISTK-OH [scrambled peptide]”, the zeta potential [1] is reported as 7.2 ± 3.4 mV, the “migrated monocytes (DNA quantification)” value [2] is reported as 13.9 ± 2.8 ng DNA/mL and the IC50 [3] is reported as 76.1 ± 15.8 µM. The IC50 [4] was over 100 µM, the “downregulation of CCR2 gene expression” value [5] was “unappreciable CCR2 changes” and the “cell viability of monocytes” value [6] was “no decrease in cell viability”.
